# Diaphorase inh – diaphorase inhibition or chemical oxidation counter-screen; diaphorase resazurin-to-resorufin fluorescence, NADH, 16 min; bacterial (C. kluyveri) enzyme, not human; inhibition, % at 20 µM; 190,000 tested, 0.69% active; AID 1217;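 active = primary screen inhibition at 20 µM above a set limit, cut at about 50% in these data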;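 also: plate controls were DMSO with full reaction for no effect and wells lacking NADH for full effect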
#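 Test system: bacterial diaphorase enzyme (C. kluyveri); Quantity: 0.14 U/mL diaphorase, enzyme working solution; Times: reaction incubation of 16 min at room temperature; Measured by: fluorescence of resorufin formed from resazurin, Ex 544/Em 590 nm; Benchmarks: positive control minus NADH, DMSO neutral control.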
# G6PDH counter – counter-screen for G6PDH assay hits: L. mesenteroides G6PDH inhibition; Purified L. mesenteroides G6PDH, diaphorase/resazurin coupled fluorescence, 45 min; inhibition, % at 5 µM; 200,000 tested, 0.12% active; in the data active = inhibition above about 50%
# TbHK1 inh – blocks Trypanosoma brucei hexokinase 1 activity | recombinant TbHK1, G6PDH-coupled NADH A340 | inhibition, % at 10 µM | 220,000 tested, 0.11% active | AID 1430;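 active = inhibition of 50% or more in the single-dose primary screen; inactive = inhibition below 50%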
# PfGluPho inh – PfG6PD (Plasmodium falciparum) enzyme inhibition. 350,000 tested, 0.78% active. AID 504690. PfGluPho enzyme, NADPH resazurin-diaphorase fluorescence. inhibition, % at 20 µM;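 active = inhibition reaching at least a set limit at 20 µM in the primary screen, cut at about 59% in these data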;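 also: 0% = DMSO wells with substrate and 100% = DMSO wells lacking glucose-6-phosphate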
# HKDC1 inhibitor – blocks human hexokinase HKDC1 activity | Q2TB90 | inhibition, % at 20 µM | 340,000 tested, 0.16% active | recombinant HKDC1, G6PDH/diaphorase resazurin coupled fluorescence;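 active = inhibition above about 35% when tested at 20 µM, limit read from the data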;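 also: plate controls were DMSO wells with enzyme for no effect and DMSO wells lacking enzyme for full effect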
# Target sequence (Q2TB90 whole entry, looked up): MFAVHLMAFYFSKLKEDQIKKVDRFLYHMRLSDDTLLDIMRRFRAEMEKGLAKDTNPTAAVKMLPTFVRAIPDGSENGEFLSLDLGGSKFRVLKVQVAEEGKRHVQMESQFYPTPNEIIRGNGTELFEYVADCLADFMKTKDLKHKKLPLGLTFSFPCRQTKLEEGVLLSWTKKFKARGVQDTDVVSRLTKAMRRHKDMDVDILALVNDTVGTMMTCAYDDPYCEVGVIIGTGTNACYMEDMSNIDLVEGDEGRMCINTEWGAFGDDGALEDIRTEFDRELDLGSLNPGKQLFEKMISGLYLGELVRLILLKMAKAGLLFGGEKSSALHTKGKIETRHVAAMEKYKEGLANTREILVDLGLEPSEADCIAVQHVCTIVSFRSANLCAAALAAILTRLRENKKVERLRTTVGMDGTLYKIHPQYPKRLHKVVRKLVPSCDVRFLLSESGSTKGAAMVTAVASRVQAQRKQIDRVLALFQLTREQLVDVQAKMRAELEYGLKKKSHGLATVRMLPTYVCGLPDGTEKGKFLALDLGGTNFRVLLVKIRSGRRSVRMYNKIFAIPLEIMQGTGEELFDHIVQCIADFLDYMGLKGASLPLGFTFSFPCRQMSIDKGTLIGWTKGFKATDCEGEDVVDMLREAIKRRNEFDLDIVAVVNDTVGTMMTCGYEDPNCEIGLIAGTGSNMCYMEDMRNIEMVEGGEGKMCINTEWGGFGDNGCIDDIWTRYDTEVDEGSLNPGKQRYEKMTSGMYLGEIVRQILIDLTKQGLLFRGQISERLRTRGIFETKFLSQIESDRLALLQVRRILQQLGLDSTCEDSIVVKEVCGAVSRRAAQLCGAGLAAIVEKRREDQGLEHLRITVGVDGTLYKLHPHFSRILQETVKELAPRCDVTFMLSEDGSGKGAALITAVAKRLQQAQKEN
#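 Test system: HK5 enzyme. Quantity: 5 µg/mL HK5 final. Reagent: glucose and ATP substrates. Schedule: 90 min reaction incubation at room temperature, dark. Technique: resazurin-to-resorufin fluorescence via G6PDH and diaphorase coupling, 525/613 nm. Control set: DMSO wells with and without enzyme mix.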
# PfG6PD confirm – confirmation of Plasmodium falciparum G6PD inhibitors; shares compounds with PfGluPho inh; recombinant PfGluPho, NADPH-diaphorase-resazurin fluorescence; inhibition, % at 20 µM; 2,400 tested, 34% active;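 active = inhibition of at least 50% at 20 µM in any single replicate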;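 also: 0% = DMSO with substrate and 100% = DMSO lacking glucose-6-phosphate substrate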
# Diaphorase 10uM – inhibits diaphorase or oxidizes, flagging false PfG6PD hits. shares compounds with PfGluPho inh. diaphorase-coupled resazurin reduction, fluorescence, NADPH 10 uM. inhibition, % at 20 µM. 820 tested, 39% active. AID 504862;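 active = average inhibition reaching 50% or more with the compound at 20 µM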;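 also: resorufin red fluorescence formed as diaphorase reduces resazurin using NADPH; 0% = DMSO with enzyme and 100% = DMSO without enzyme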
# Diaph ctr 30uM – diaphorase inhibition or oxidation at 30 uM NADPH; shares compounds with PfGluPho inh; Diaphorase/resazurin coupled assay, resorufin fluorescence; inhibition, % at 20 µM; 820 tested, 29% active; AID 504863;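 active = inhibition averaging 50% or more, tested at 20 µM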;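 also: 0% = DMSO with enzyme and 100% = DMSO wells lacking diaphorase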
# Starred values were filed as active, the others as inactive; / = no result given. Rows were chosen to be rich in hits. Some 1.2% of all compounds tested hit in one or more screens of this group.
SMILES,Diaphorase inh,G6PDH counter,TbHK1 inh,PfGluPho inh,HKDC1 inhibitor,PfG6PD confirm,others
Cc1sc2nc(CN3CCOCC3)nc(NCCc3ccccc3)c2c1C,16,-3,-4,25,0,/,
COCCN1C(=O)/C(=C2/C(=O)N(CC(=O)Nc3ccccc3Cl)c3ccccc32)SC1=S,/,/,/,-13,0,/,
CCOc1cccc(-c2c(C(=O)N/N=C/c3sccc3C)nnn2-c2nonc2N)c1,/,/,/,87*,5,32,
N#Cc1c(NC(=O)Cn2nc(C(F)(F)F)c3c2CCCC3)sc2c1CCC2,6,3,9,70*,-18,43,
CC(=O)c1sc(NC(=O)c2cnc(Cl)c(Cl)c2)nc1C,/,/,/,62*,0,42,
CC1CCc2[nH]c3ccc(C(=O)N(C)CC(=O)Nc4ccccc4C(F)(F)F)cc3c2C1 (stereo not drawn),/,/,/,110*,5,63*,Diaphorase 10uM=53*;Diaph ctr 30uM=34
C/C(O)=C(\N=Nc1cc(C)ccc1O)C(N)=O,14,22,-10,-12,-8,/,
FC(F)(F)c1cc(CCN2CCNC[C@@H]2c2ccccc2)cc(C(F)(F)F)c1,/,/,/,6,1,/,
O=C(C[C@H]1C[C@@H]2c3cc(NC(=O)Nc4ccccc4F)ccc3O[C@@H]2[C@H](CO)O1)NCc1ccccn1,/,/,/,10,/,/,
O=C(Nc1ccc2nc(-c3ccc(Br)o3)[nH]c2c1)c1cccs1,17,6,-42,86*,6,16,
O=C(Nc1ccccc1C(=O)Nc1nnc(C(F)(F)F)s1)c1ccccc1,/,/,-15,74*,6,31,
CC(C)C1C(=O)N(Cc2cn(Cc3ccco3)nn2)CCS(=O)(=O)N1Cc1ccc(-c2ccc(Cl)c(Cl)c2)cc1 (stereo not drawn),/,/,/,20,/,/,
CCn1c(/C=C/c2c(C)n(CC)c3ccccc23)nc2ccccc2c1=O,8,-31,-8,0,7,/,
Oc1ccc(/C=N/NC(=S)Nc2cccnc2)c(O)c1O,/,/,43,80*,10,67*,Diaphorase 10uM=55*;Diaph ctr 30uM=80*
Cc1ccc(S(=O)(=O)N2CCN=C2SCc2ccccc2)cc1,12,6,-1,69*,4,24,
Cc1ccc(S(=O)(=O)NCCC(=O)Nc2cc(S(=O)(=O)N(C)C)ccc2C)cc1C,/,/,/,14,-3,/,
Cn1c(C(=O)NCCCN2CCCCCC2)cc2c(=O)n(C)c3ccccc3c21,10,-44,-5,60*,5,-2,
Cc1cc(C)nc(SCC(=O)N/N=C/c2cccc([N+](=O)[O-])c2)n1,17,15,0,93*,10,30,
Clc1ccc(-c2nc3ccc(Cl)cn3c2Cc2ccccc2)cc1,/,/,/,102*,/,17,
O=C(NN=Cc1cccc([N+](=O)[O-])c1)c1cccc2ccccc12,/,/,/,16,-2,/,
CCCNC(=O)c1ccc2c(=O)n(Cc3ccco3)c(=S)[nH]c2c1,19,-5,-4,4,0,/,
O=C(c1ccco1)N1CCN(CCCCN2C(=O)c3ccccc3C2=O)CC1,-6,4,-8,-1,-1,/,
COc1cccc(CNC(=O)C2CCN(S(=O)(=O)N3CCC(C)CC3)CC2)c1,/,/,/,-5,-6,/,
O=S(=O)(c1ccccc1)N1CCN=C1SCc1ccccc1Cl,25,16,2,78*,3,21,
Cc1ccc(C(=O)COC(=O)c2c(C)cc(=O)oc2C)cc1[N+](=O)[O-],44,8,1,67*,9,-13,
SMILES,Diaphorase inh,G6PDH counter,TbHK1 inh,PfGluPho inh,HKDC1 inhibitor,PfG6PD confirm,others
O=C(CNC(=O)C1COc2ccccc2O1)N/N=C\c1ccccc1Cl (stereo not drawn),/,/,/,60*,0,-2,
CCn1c(C)c(C(C)=O)c(N2CCN(c3ccc(F)cc3)CC2)nc1=S,27,11,27,-12,-3,/,
Fc1ccc(C2=Nn3c(Cc4ccccc4F)nnc3SC2)cc1,7,0,5,7,-2,/,
O=C(CC(=O)Nc1cccc(Cl)c1)N/N=C\c1ccccc1,-5,4,31,84*,3,41,
COc1cccc2c1C(=N)c1c(O)c3c(c(O)c1C2=O)CC(O)(C(C)=O)CC3OC1CC(N)C(O)C(C)O1 (stereo not drawn),/,/,/,60*,10,20,
O=S(=O)(c1ccccc1)N1CCN=C1SCc1cccc(Cl)c1,22,-3,-2,82*,-4,43,
CCN(CC)c1ccc(N)cc1S(=O)(=O)Nc1ccccc1OC,/,/,8,67*,-9,35,
O=C(Nc1nnc(S(=O)(=O)N2CCCCCC2)s1)c1ccc(Br)cc1,/,/,/,72*,-1,9,
CN(C)c1ccc(NC(=O)c2cc3c(=O)n4ccccc4nc3n2C)cc1,/,/,-15,62*,11,8,
Cc1[nH]c(=S)c(C#N)c2c1CCCC2,15,-9,-7,81*,10,38,
COc1ccc(/C=C/C(=O)NC(=S)NNC(=O)c2cccs2)cc1OC,/,/,-57,-7,-24,/,
Cc1ccc(NC(=O)CSc2ccccc2)cc1S(=O)(=O)N1CCCCC1,/,/,/,7,0,/,
CCN(CC)c1ccc(NC(=O)COc2ccccc2C#N)cc1S(=O)(=O)Nc1ccccc1OC,-1,7,3,69*,-20,32,
O=C1C=CC(=O)N1c1ccc(-c2nc3ccccc3o2)cc1,/,/,/,108*,/,77*,Diaphorase 10uM=-25;Diaph ctr 30uM=-3
Cn1cccc1C(=O)NC1CCCCCC1,/,/,/,7,-3,/,
CCOc1ccccc1CNc1ccc(O)cc1,45,17,-2,74*,23,63*,Diaphorase 10uM=-3;Diaph ctr 30uM=-4
CC(NC(=O)C(=O)NCCN1CCN(C(=O)c2ccccc2Br)CC1)c1ccccc1 (stereo not drawn),/,/,/,6,-5,/,
Cc1cc(=O)c2c(o1)C(=O)c1occc1C2=O,/,/,/,86*,23,53*,Diaphorase 10uM=65*;Diaph ctr 30uM=62*
CN1CCN(C(=S)c2ccc([N+](=O)[O-])cc2)CC1,2,4,-11,61*,-15,55*,Diaphorase 10uM=-18;Diaph ctr 30uM=-25
O=C(/C=C/c1ccc(Cl)cc1Cl)c1ccc[nH]1,25,3,-3,0,4,/,
COC(=O)c1c(-c2ccc(C)cc2)csc1NC(=O)C1CC=CCC1C(=O)O (stereo not drawn),10,-12,-4,-21,-9,/,
O=C(c1cc(-c2ccc(Cl)cc2)n(-c2cc(Cl)ccc2Cl)n1)N1CCOCC1,14,0,-3,78*,2,35,
Cc1noc(C)c1COC(=O)Cc1ccc(Cl)c(Cl)c1,12,3,4,69*,2,33,
Cc1c(Cc2ccc3c(c2)OCO3)sc(NC(=O)c2ccccc2)c1C(N)=O,18,6,3,3,-1,/,
